Results: ChEMBL document CHEMBL5096224, “First-in-Class Dual Mechanism Ferroptosis-HDAC Inhibitor Hybrids” (J Med Chem, 2022)
The source made the active and inactive calls. The calls are words filed in the database; no cut-off is given here.

Key:
[1] = test system: NCI-H522; experiment: Cytotoxicity against human NCI-H522 cells assessed as reduction in cell survival at 1 to 5 uM incubated for 3 days in presence of ferroptosis inhibitor, liproxstatin-1 by methylene blue staining based analysis; format: functional; conditions: dose 1-5 µM, time 3.0 day
[2] = Cytotoxicity against human WI-38 cells assessed as reduction in cell survival incubated for 30 mins by methylene blue staining based analysis
[3] = Neurotoxicity in human SH-SY5Y cells assessed as decrease in cell viability at 2.32 uM incubated for 3 days; format: toxicity, cell-based; conditions: 72 h, time 3 day
Summary of the method: (§1)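 SH-SY5Y cells were grown on poly-D-lysine in DMEM/F12 with 10% FBS and seeded at 15,000/well 36 h before dosing, with DMSO as vehicle. Viability was read by MTT: 2 h at 37 °C, then solubilization for 1 h and absorbance at 570. Data are triplicates from three separate experiments.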

[4] = test system: NCI-H522; experiment: Induction of ferroptosis in human NCI-H522 cells assessed as induction of lipid peroxidase accumulation at 10 uM incubated for 6 hrs by C11-BODIPY-581/591 staining based flow cytometry analysis; format: functional, cell-based
Summary of the method: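 NCI-H522 cells were plated overnight to about 70% density and treated at 10 μM. C11-BODIPY 581/591 (1 μM) was added at the time of treatment. After 6 h, cells were trypsinized, washed, resuspended in PBS with 2% FBS and analysed by flow cytometry, 20 × 10³ cells per sample.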

[5] = molecular target: Histone deacetylase 1 (Homo sapiens, UniProt Q13547); experiment: Inhibition of full length his6/FLAG-tagged human recombinant HDAC1(1 to 482 residues) expressed in Sf9 insect cells
[6] = molecular target: Histone deacetylase 2 (Homo sapiens, UniProt Q92769)
[7] = molecular target: T1, Protein deacetylase HDAC6 (Homo sapiens, UniProt Q9UBN7); experiment: Inhibition of full length C-terminal FLAG-tagged human recombinant HDAC6 expressed inSf9 insect cells; parameters: species or system Sf9
T1 sequence (Q9UBN7 whole entry): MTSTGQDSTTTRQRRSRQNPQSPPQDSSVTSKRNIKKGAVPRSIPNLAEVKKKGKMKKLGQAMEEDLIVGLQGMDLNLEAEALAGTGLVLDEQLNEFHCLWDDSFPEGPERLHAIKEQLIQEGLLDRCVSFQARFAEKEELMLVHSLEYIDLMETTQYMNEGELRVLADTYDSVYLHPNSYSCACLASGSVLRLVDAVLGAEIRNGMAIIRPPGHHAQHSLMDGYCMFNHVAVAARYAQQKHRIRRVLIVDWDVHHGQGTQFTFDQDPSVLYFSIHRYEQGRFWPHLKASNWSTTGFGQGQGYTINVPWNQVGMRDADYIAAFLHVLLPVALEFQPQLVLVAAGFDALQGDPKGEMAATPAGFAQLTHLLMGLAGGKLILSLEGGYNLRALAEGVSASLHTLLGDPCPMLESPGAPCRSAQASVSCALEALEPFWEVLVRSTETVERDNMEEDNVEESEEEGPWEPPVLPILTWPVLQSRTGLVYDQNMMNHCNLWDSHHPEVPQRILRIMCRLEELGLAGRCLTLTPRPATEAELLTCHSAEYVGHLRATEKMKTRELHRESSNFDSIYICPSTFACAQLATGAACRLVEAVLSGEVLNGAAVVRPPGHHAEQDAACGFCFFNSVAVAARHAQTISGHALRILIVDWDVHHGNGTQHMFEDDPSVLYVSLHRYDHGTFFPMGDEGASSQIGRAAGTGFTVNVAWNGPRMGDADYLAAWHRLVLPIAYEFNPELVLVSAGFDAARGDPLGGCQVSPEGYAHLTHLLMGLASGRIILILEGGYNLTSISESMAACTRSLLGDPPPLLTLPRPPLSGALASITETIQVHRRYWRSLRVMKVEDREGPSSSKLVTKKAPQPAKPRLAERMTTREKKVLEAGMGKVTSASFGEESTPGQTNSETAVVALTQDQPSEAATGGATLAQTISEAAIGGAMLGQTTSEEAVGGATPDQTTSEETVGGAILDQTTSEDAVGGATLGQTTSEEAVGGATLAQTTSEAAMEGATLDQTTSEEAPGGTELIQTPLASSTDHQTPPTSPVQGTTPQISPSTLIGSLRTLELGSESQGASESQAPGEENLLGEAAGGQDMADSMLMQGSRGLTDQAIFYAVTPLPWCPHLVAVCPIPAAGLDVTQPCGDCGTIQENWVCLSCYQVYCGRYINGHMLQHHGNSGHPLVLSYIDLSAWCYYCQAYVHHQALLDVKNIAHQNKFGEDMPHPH

[8] = molecular target: Histone deacetylase 3 (Homo sapiens, UniProt O15379); experiment: Inhibition of full length C-terminal his6/FLAG-tagged human recombinant HDAC3 ([…]) expressed in Sf9 insect cells
[9] = molecular target: T2, Histone deacetylase 8 (Homo sapiens, UniProt Q9BY41); experiment: Inhibition of full length C-terminal his-tagged human recombinant HDAC8 expressed in Sf9 insect cells
T2 sequence (Q9BY41 whole entry): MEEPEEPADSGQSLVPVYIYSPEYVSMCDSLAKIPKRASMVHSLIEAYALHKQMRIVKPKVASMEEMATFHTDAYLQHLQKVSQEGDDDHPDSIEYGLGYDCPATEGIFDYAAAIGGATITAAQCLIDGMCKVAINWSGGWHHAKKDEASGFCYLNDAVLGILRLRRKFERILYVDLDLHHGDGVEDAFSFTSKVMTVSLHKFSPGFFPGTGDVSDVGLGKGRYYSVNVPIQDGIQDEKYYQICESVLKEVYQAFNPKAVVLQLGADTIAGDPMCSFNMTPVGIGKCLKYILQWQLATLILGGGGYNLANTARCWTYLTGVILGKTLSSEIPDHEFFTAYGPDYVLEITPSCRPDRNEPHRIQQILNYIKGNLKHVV

[10] = test system: NCI-H522; experiment: Induction of ferroptosis in human NCI-H522 cells assessed as viability at 5 uM incubated at 0.2 to 10.2 hrs by microscopic analysis; format: functional, cell-based; conditions: time 0.2-10.2 hrs
Summary of the method: (§2)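 Time-lapse imaging used NCI-H522 cells adhered overnight and equilibrated to 10% CO2, held in sealed flasks on a 37 °C stage. Frames were taken every 12 min, 300 in total, with a ×40 objective. For Kaplan–Meier curves, at least 100 cells were scored, with death counted per 1 h or 0.2 h interval.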

[11] = test system: NCI-H522; experiment: Induction of cell cycle arrest in human NCI-H522 cells assessed as accumulation at S phase 5 uM incubated for 24 to 72 hrs by PI staining based flow cytometric analysis; format: functional; conditions: time lower […], time upper […]
[12] = test system: NCI-H522; experiment: Induction of cell cycle arrest in human NCI-H522 cells assessed as accumulation at G1 phase 5 uM incubated for 24 to 72 hrs by PI staining based flow cytometric analysis; format: functional; conditions: time lower […], time upper […]
[13] = test system: NCI-H522; experiment: Induction of cell cycle arrest in human NCI-H522 cells assessed as accumulation at G2/M phase 5 uM incubated for 24 to 72 hrs by PI staining based flow cytometric analysis; format: functional; conditions: time lower […], time upper […]
[14] = test system: Panel NCI-60 (60 carcinoma cell lines); experiment: Cytotoxicity against human NCI-60 cells assessed as cell growth inhibition incubated for 24 hrs by MTT assay; format: functional, cell-based
Summary of the method: (§3)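 Run within the NCI-60 DTP screen: a single-dose test at 10 μM across about sixty human tumour lines, read as Growth % and mean inhibition. Selected compounds then went to a five-dose assay to derive GI50. Both were single experiments without replicates.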

[15] = test system: HL-60; experiment: Cytotoxicity against human HL-60 cells assessed as cell growth inhibition incubated for 24 hrs by MTT assay; format: functional, cell-based
[16] = test system: K562; experiment: Cytotoxicity against human K562 cells assessed as cell growth inhibition incubated for 24 hrs by MTT assay; format: functional, cell-based
[17] = test system: MOLT-4; experiment: Cytotoxicity against human MOLT-4 cells assessed as cell growth inhibition incubated for 24 hrs by MTT assay; format: functional, cell-based
[18] = test system: RPMI-8226; experiment: Cytotoxicity against human RPMI-8226 cells assessed as cell growth inhibition incubated for 24 hrs by MTT assay; conditions: RPMI-8226, 24 h
[19] = test system: SR; experiment: Cytotoxicity against human SR cells assessed as cell growth inhibition incubated for 24 hrs by MTT assay; format: functional, cell-based
[20] = test system: A549; experiment: Cytotoxicity against human A549 cells assessed as cell growth inhibition incubated for 24 hrs by MTT assay; format: functional, cell-based
[21] = test system: EKVX; experiment: Cytotoxicity against human EKVX cells assessed as cell growth inhibition incubated for 24 hrs by MTT assay; format: functional, cell-based; summary of the method: as §3
[22] = test system: HOP-62; experiment: Cytotoxicity against human HOP-62 cells assessed as cell growth inhibition incubated for 24 hrs by MTT assay; format: functional, cell-based
[23] = test system: HOP-92; experiment: Cytotoxicity against human HOP-92 cells assessed as cell growth inhibition incubated for 24 hrs by MTT assay; format: functional, cell-based; summary of the method: as §3
[24] = test system: NCI-H226; experiment: Cytotoxicity against human NCI-H226 cells assessed as cell growth inhibition incubated for 24 hrs by MTT assay; format: functional, cell-based
[25] = test system: NCI-H322M; experiment: Cytotoxicity against human NCI-H322M cells assessed as cell growth inhibition incubated for 24 hrs by MTT assay; format: functional, cell-based; summary of the method: as §3
[26] = test system: NCI-H460; experiment: Cytotoxicity against human NCI-H460 cells assessed as cell growth inhibition incubated for 24 hrs by MTT assay; format: functional, cell-based
[27] = test system: NCI-H522; experiment: Cytotoxicity against human NCI-H522 cells assessed as cell growth inhibition incubated for 24 hrs by MTT assay; format: functional, cell-based
[28] = test system: SF-539; experiment: Cytotoxicity against human SF-539 cells assessed as cell growth inhibition incubated for 24 hrs by MTT assay; conditions: SF-539, 24 h
[29] = test system: NCI-H23; experiment: Cytotoxicity against human NCI-H23 cells assessed as cell growth inhibition at 10 uM incubated for 24 hrs by MTT assay; conditions: NCI-H23, 24 h
[30] = test system: NCI-H522; experiment: Cytotoxicity against human NCI-H522 cells assessed as reduction in cell survival at 1 to 5 uM incubated for 3 days in presence of Methyl 7-(2-ethynylthiazole-4-carboxamido)heptanoate by methylene blue staining based analysis; format: functional; conditions: dose 1-5 µM, time 3.0 day
Summary of the method: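 Cells (5000/well, n = 3, DMEM with 10% serum, 37 °C, 5% CO2) were treated the day after plating and kept for three days. […] Survival was expressed relative to DMSO.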

[31] = Neurotoxicity in human SH-SY5Y cells assessed as decrease in cell viability at 20 to 80 uM incubated for 3 days; format: toxicity, cell-based; conditions: 72 h, dose 20-80 µM, time 3 day; summary of the method: as §1
[32] = Neurotoxicity in human SH-SY5Y cells assessed as decrease in cell viability at 6.665 uM incubated for 3 days; format: toxicity, cell-based; conditions: 72 h, time 3 day; summary of the method: as §1
[33] = test system: NCI-H522; experiment: Induction of ferroptosis in human NCI-H522 cells assessed as induction of lipid peroxidase accumulation at 10 uM incubated for 4 days in presence of Lipoxstatin-1 by C11-BODIPY-581/591 staining based flow cytometry analysis; format: functional, cell-based
[34] = test system: NCI-H522; experiment: Induction of ferroptosis in human NCI-H522 cells assessed as viability at 20 uM incubated after 8 to 12 hrs by microscopic analysis; format: functional, cell-based; conditions: time lower 8.0 hrs, time upper […]; summary of the method: as §2

Sequence of Histone deacetylase 1 (Q13547 whole entry, the tested form may be a part): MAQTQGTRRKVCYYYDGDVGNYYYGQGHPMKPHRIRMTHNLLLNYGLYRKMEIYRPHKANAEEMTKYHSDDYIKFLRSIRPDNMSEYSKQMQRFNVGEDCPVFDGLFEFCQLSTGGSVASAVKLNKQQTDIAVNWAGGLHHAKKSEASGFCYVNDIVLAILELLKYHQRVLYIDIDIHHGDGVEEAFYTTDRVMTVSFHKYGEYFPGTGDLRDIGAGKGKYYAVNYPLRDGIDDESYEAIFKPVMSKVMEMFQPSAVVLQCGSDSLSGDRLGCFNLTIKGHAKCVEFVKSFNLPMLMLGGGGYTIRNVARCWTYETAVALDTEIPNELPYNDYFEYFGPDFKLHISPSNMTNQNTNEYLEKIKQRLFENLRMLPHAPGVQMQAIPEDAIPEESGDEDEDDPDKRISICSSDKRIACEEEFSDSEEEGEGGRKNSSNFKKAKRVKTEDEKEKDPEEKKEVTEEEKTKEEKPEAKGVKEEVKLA
Sequence of Histone deacetylase 3 (O15379 whole entry): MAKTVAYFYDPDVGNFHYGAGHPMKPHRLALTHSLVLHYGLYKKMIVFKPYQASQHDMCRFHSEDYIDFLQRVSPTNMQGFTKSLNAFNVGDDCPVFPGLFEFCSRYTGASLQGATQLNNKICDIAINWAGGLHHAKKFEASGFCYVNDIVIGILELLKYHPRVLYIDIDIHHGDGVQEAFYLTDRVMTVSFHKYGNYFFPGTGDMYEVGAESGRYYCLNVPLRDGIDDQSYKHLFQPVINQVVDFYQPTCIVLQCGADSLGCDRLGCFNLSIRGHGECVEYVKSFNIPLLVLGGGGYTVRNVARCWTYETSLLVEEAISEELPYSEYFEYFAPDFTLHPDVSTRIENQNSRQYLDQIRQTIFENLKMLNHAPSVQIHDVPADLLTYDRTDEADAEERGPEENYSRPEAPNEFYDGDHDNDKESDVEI
Sequence of Histone deacetylase 2 (Q92769 whole entry): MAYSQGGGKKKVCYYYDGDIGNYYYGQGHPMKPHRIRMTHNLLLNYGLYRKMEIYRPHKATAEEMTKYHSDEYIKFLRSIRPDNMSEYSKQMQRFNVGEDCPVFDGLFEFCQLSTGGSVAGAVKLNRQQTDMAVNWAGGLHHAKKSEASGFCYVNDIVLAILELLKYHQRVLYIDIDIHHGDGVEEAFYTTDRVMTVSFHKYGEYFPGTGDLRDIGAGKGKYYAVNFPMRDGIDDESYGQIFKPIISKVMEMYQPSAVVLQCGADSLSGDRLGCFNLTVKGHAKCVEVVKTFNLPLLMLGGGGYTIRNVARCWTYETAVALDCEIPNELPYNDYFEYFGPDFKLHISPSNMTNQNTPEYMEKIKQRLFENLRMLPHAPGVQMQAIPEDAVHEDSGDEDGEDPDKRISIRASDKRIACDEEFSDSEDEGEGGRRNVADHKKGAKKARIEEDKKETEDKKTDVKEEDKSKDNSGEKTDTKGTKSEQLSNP

With `C#Cc1nc(C(=O)NCCCCCCC(=O)NO)cs1` as the compound, how does the Activity [1] read?
Its Activity is “Active”.

And the IC50 at 30 min [2]?
The IC50 at 30 min was 8370 nM.

What about the Activity [3] of the same compound?
Its Activity is “Non-Toxic”.

And the Activity [4]?
The Activity was “Active”.

And the IC50 [5]?
Its IC50 is 67 nM.

And the IC50 [6]?
Its IC50 is 93 nM.

What about the IC50 [7] of the same compound?
The IC50 was 1 nM.

And the IC50 [8]?
The IC50 was 50 nM.

What about the IC50 [9] of the same compound?
Its IC50 is 320 nM.

And the Activity [10]?
Its Activity is “Active”.

What about the Activity [11] of the same compound?
The Activity was “Active”.

And the Activity [12]?
Its Activity is “Active”.

And the Activity [13]?
Its Activity is “Active”.

And the Activity [14]?
The Activity was “Active”.

What about the Activity [15] of the same compound?
The Activity was “Active”.

And the Activity [16]?
Its Activity is “Active”.

What about the Activity [17] of the same compound?
The Activity was “Active”.

What about the GI50 [18] of the same compound?
Its GI50 is 350 nM.

What about the Activity [19] of the same compound?
Its Activity is “Active”.

What about the Activity [20] of the same compound?
Its Activity is “Active”.

And the Activity [21]?
The Activity was “Active”.

What about the Activity [22] of the same compound?
The Activity was “Active”.

And the Activity [23]?
Its Activity is “Active”.

What about the Activity [24] of the same compound?
The Activity was “Active”.

What about the Activity [25] of the same compound?
The Activity was “Active”.

And the Activity [26]?
Its Activity is “Active”.

And the Activity [27]?
Its Activity is “Active”.

What about the GI50 [28] of the same compound?
The GI50 was 1000 nM.

What about the GI50 [29] of the same compound?
The GI50 was 780 nM.

For `O=C(CCCCC/C=C\c1csc(Br)n1)NO`, which Activity [1] is on record?
The Activity was “Active”.

What does the source list for `O=C(CCCCCCNC(=O)c1csc(Br)n1)NO`?
Activity [1]: Active; Activity [30]: Active; Activity [31]: Toxic; Activity [32]: Toxic

Which IC50 at 30 min [2] does the source give for `C#Cc1nc(C2=C(C)[C@@H](O)CC2)cs1` here?
Its IC50 at 30 min is 15100 nM.

What about the Activity [33] of the same compound?
Its Activity is “Active”.

What about the Activity [34] of the same compound?
Its Activity is “Active”.

Which Activity [11] does the source give for `O=C(CCCCCCC(=O)Nc1ccccc1)NO` [VORINOSTAT] here?
Its Activity is “Active”.

And the Activity [12]?
The Activity was “Active”.

What about the Activity [13] of the same compound?
Its Activity is “Active”.

For `C#Cc1nc(/C=C\CCCCCC(=O)OCC)cs1`, which Activity [1] is on record?
Its Activity is “Active”.
